Activity calls are given as the source filed them.
Assays:
[1] = target: T1, Corticotropin-releasing factor receptor 1 (Rattus norvegicus, UniProt P35353); experiment: Displacement of [125I]Tyr0-ovine CRF from CRF1 receptor in rat cortical membrane by gamma counting; assay type: cell membranes
T1 sequence (P35353 whole entry): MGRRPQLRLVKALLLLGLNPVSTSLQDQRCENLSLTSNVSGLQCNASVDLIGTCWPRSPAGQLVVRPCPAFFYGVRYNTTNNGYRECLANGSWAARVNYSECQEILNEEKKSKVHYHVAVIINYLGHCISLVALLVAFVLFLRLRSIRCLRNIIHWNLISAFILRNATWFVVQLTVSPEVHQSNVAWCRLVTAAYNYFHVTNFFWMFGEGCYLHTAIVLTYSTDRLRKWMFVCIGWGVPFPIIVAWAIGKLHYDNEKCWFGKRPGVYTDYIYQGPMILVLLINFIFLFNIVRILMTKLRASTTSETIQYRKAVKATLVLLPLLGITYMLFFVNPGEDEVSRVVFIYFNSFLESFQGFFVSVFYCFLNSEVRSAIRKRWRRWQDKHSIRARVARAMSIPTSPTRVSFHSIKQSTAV
In short: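 Inhibition of 125I-Tyr0-ovine-CRF binding to rat cortical membranes measured across dilutions of test drug; IC50 derived by iterative curve fitting.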

Canis familiaris [2] = experiment: Ex vivo displacement of [125I]Tyr0-ovine CRF from CRF1 receptor in dog at 5 mg/kg, po measured in plasma after 10 hrs; assay type: functional; details: Canis lupus familiaris
In short: (§1)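 Beagle dogs given 5 mg/kg po (free base), in Labrafil or Tween-80/0.5% methylcellulose 1:99; plasma drawn 2 and 10 h postdose, diluted 10-fold in binding buffer, and tested for inhibition of 125I-Tyr0-ovine-CRF binding to rat receptors; mean ± SD, n = 3.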

Canis familiaris [3] = experiment: Ex vivo displacement of [125I]Tyr0-ovine CRF from CRF1 receptor in dog at 5 mg/kg, po measured in plasma after 2 hrs; assay type: functional; details: Canis lupus familiaris; in short: as §1
Rattus norvegicus [4] = experiment: Toxicity in Sprague-Dawley rat assessed as total distance traveled at 30 mg/kg, po after 1 hr by open-field locomotor activity test; assay type: organism-based; design: dose 30 mg/kg, route oral; details: in vivo
In short: (§2)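 Male Sprague-Dawley rats received a single oral gavage dose of 30 mg/kg (free base weight) in 0.5% methocel–Tween-80 (99:1) or vehicle alone. Behaviour was assessed 1 h postdose, as time on the rotorod in seconds for the rotorod test and total distance travelled in cm for open-field locomotor activity. Values are mean ± SEM, n = 8 per group.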

Rattus norvegicus [5] = experiment: Toxicity in Sprague-Dawley rat assessed as time spent on rotarod at 30 mg/kg, po after 1 hr by rotarod test; assay type: organism-based; design: dose 30 mg/kg, route oral; details: in vivo; in short: as §2
[6] = target: T1, Corticotropin-releasing factor receptor 1; experiment: Antagonist activity at CRF1 receptor in rat brain homogenates assessed as inhibition of CRF-stimulted cAMP production; assay type: functional, tissue-based
In short: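 Rat cortical homogenate (0.8 mg original wet weight tissue) incubated 10 min at 37 °C in 100 mM Tris-HCl pH 7.4, 10 mM MgCl2, 0.4 mM EGTA, 0.1% BSA, 1 mM IBMX, creatine phosphate/phosphocreatine kinase, 100 nM ovine-CRF; started with 1 mM ATP/[32P]ATP; [32P]cAMP separated on Dowex and alumina columns, [3H]cAMP recovery marker; n = 3.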

[7] = target: T2, Corticotropin-releasing factor receptor 1 (Homo sapiens, UniProt P34998); experiment: Binding affinity to CRF1 receptor in human IMR32 cells; assay type: cell-based, IMR-32
T2 sequence (P34998 whole entry): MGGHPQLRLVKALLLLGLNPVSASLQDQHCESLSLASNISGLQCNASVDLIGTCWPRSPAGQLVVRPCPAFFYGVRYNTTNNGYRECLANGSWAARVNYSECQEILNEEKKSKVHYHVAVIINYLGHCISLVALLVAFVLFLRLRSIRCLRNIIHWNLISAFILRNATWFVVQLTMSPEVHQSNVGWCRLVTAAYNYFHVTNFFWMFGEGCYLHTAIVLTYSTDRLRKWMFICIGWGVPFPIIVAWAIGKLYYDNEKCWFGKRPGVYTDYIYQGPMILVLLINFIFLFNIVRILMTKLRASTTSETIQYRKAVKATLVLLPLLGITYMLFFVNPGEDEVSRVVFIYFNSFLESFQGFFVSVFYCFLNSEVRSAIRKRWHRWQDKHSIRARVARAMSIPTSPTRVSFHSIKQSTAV

Rattus norvegicus [8] = experiment: Anxiolytic-like activity in Sprague-Dawley rat assessed as increase in time spent in open arms at 18 mg/kg, po measured after 1 hr by elevated plus maze test; assay type: functional, organism-based; design: dose 18 mg/kg
In short: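 Group-housed male Sprague-Dawley rats (180-300 g) dosed po in 0.25% Methocel 1 h before elevated plus maze; arm entry defined as all four paws in arm; percent time in open arms scored; test doses 1.0, 3.0, 10, 30 mg/kg; positive control at 18 mg/kg; n = 13-15/dose; mean ± SEM, ANOVA then Fisher's LSD.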

Rattus norvegicus [9] = experiment: Anxiolytic-like activity in Sprague-Dawley rat assessed as decrease in latency to exit dark chamber at 10 mg/kg, po measured after 1 hr by defensive withdrawal test relative to control; assay type: functional; design: scale not given: the % may be the effect or the level left
In short: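 Male Sprague-Dawley rats (180-300 g), individually housed; open field with cylindrical dark chamber; oral dosing in 0.25% Methocel 1 h before a 15 min session scored blind via video; latency to place all four paws in open field recorded, maximum 900 s; test doses 1.0, 3.0, 10, 30 mg/kg; positive control at 10 mg/kg; n = 12/dose; Kruskal-Wallis then Mann-Whitney U.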

Row | Compound | IC50 [1] | also measured
1 | CCCCN(CC)c1nc(C)nc2c(-c3c(C)cc(OC)cc3OC)c(C)nn12 | 1.72 nM | 
2 | COCCN(CC1CC1)c1nc(C)nc2c(-c3c(C)cc(OC)cc3OC)c(C)nn12 | 1.8 nM | 
3 | COCCN(CCOC)c1nc(C)nc2c(-c3ccc(OC)cc3)c(C)nn12 | 11.5 nM | 
4 | CCN(CC)c1nc(C)nc2c(-c3ccc(OC)cc3C)c(C)nn12 | 6.08 nM | 
5 | COCCN(CCOC)c1nc(C)nc2c(-c3cc(F)c(OC)cc3Cl)c(C)nn12 | 1.18 nM | 
6 | CCN(CC)c1nc(C)nc2c(-c3c(C)cc(OC)cc3OC)c(C)nn12 | 1.2 nM | inhibition in vivo at 5 mg/kg (Canis familiaris [2]): 30%; inhibition in vivo at 5 mg/kg (Canis familiaris [3]): 56%
7 | COc1ccc(-c2c(C)nn3c(N(CCC#N)C4CC4)nc(C)nc23)c(C)c1 | 1.88 nM | 
8 | COCC(COC)Nc1nc(C)nc2c(-c3ccc(OC)cc3C)c(C)nn12 | 9.7 nM | 
9 | CCCN(CCC#N)c1nc(C)nc2c(-c3ccc(OC)cc3C)c(C)nn12 | 2.16 nM | 
10 | C=CCN(C)c1nc(C)nc2c(-c3c(C)cc(OC)cc3OC)c(C)nn12 | 4.92 nM | 
11 | C=CCN(CC=C)c1nc(C)nc2c(-c3c(C)cc(OC)cc3OC)c(C)nn12 | 1 nM | 
12 | COCCN(CCOC)c1nc(C)nc2c(-c3c(C)cc(OC)cc3C)c(C)nn12 | 2.74 nM | 
13 | CNC1=Nc2ccc(Cl)cc2C(c2ccccc2)=[N+]([O-])C1 [CHLORDIAZEPOXIDE] |  | Activity (Rattus norvegicus [4]): 2249 cm; Time (Rattus norvegicus [5]): 121 s
14 | H-DLTFHLLREMLEMAKAEQEAEQAALNRLLLEEA-NH2 | 1.24 nM | IC50 [6]: 264 nM; IC50 [7]: 2 nM
15 | CCC(CC)Nc1nc(C)nc2c(-c3cc(F)c(OC)cc3C)c(C)nn12 | 1.9 nM | inhibition in vivo at 5 mg/kg (Canis familiaris [2]): 25%; inhibition in vivo at 5 mg/kg (Canis familiaris [3]): 81%
16 | CCC1CCCCN1c1nc(C)nc2c(-c3c(C)cc(OC)cc3OC)c(C)nn12 (centres undefined) | 3.26 nM | 
17 | CCN(CCOC)c1nc(C)nc2c(-c3c(C)cc(OC)cc3OC)c(C)nn12 | 1.78 nM | inhibition in vivo at 5 mg/kg (Canis familiaris [2]): 54%; inhibition in vivo at 5 mg/kg (Canis familiaris [3]): 86%
18 | COCCN(CCOC)c1nc(C)nc2c(-c3cc(OC)c(OC)cc3C)c(C)nn12 | 13.7 nM | 
19 | CCCN(CCC)c1nc(C)nc2c(-c3c(C)cc(OC)cc3OC)c(C)nn12 | 3.72 nM | 
20 | CCC(CC)Nc1nc(C)nc2c(-c3c(C)cc(OC)cc3OC)c(C)nn12 | 5 nM | inhibition in vivo at 5 mg/kg (Canis familiaris [2]): 56%; inhibition in vivo at 5 mg/kg (Canis familiaris [3]): 80%
21 | CCCN(C)c1nc(C)nc2c(-c3c(C)cc(OC)cc3OC)c(C)nn12 | 6.48 nM | 

Row | Compound | IC50 [1] | also measured
22 | CCCN(CC1CC1)c1nc(C)nc2c(-c3ccc(OC)cc3C)c(C)nn12 | 1.96 nM | 
23 | COc1cc(C)c(-c2c(C)nn3c(NC4CCC4)nc(C)nc23)c(OC)c1 | 17.4 nM | inhibition in vivo at 5 mg/kg (Canis familiaris [2]): 46%; inhibition in vivo at 5 mg/kg (Canis familiaris [3]): 52%
24 | COCC(COC)Nc1nc(C)nc2c(-c3ccc(Cl)cc3Cl)c(C)nn12 | 4.2 nM | Activity (Rattus norvegicus [8]): Active; Activity (Rattus norvegicus [9]): 52%
25 | CCCC(C)Nc1nc(C)nc2c(-c3c(C)cc(OC)cc3OC)c(C)nn12 (centres undefined) | 2.14 nM | 
26 | COc1ccc(-c2c(C)nn3c(N4CCCC4)nc(C)nc23)c(C)c1 | 80.7 nM | 
27 | CCN(CCC#N)c1nc(C)nc2c(-c3c(C)cc(OC)cc3OC)c(C)nn12 | 2.48 nM | 
28 | COCCN(CCOC)c1nc(C)nc2c(-c3c(C)cc(OC)cc3OC)c(C)nn12 | 7.96 nM | 
29 | COCCN(CCOC)c1nc(C)nc2c(-c3cc(OC)c(OC)cc3Br)c(C)nn12 | 4.99 nM | 
30 | CCN(CC)c1nc(C)nc2c(-c3cc(OC)c(OC)cc3Br)c(C)nn12 | 4.06 nM | 
31 | CCC(CC)Nc1nc(C)nc2c(-c3ccc(OC)cc3)c(C)nn12 | 3.8 nM | 
32 | CCCCN(CC)c1nc(C)nc2c(-c3ccc(OC)cc3C)c(C)nn12 | 2.3 nM | 
33 | CCN(CC)c1nc(C)nc2c(-c3ccc(OC)c(C)c3C)c(C)nn12 | 38.6 nM | 
34 | CCC(CC)Nc1nc(C)nc2c(-c3ccc(OC)c(C)c3C)c(C)nn12 | 11.3 nM | 
35 | COc1ccc(-c2c(C)nn3c(NC4CCC4)nc(C)nc23)c(C)c1 | 24.6 nM | 
36 | CCCCN(CC)c1nc(C)nc2c(-c3c(C)cc(OC)cc3C)c(C)nn12 | 4.22 nM | 
37 | CCOCC(COCC)Nc1nc(C)nc2c(-c3ccc(OC)cc3C)c(C)nn12 | 19.3 nM | 
38 | CC[C@H](C)Nc1nc(C)nc2c(-c3c(C)cc(OC)cc3OC)c(C)nn12 | 2.9 nM | inhibition in vivo at 5 mg/kg (Canis familiaris [2]): 74%; inhibition in vivo at 5 mg/kg (Canis familiaris [3]): 72%
39 | CCN(CC)c1nc(C)nc2c(-c3cc(F)c(OC)cc3Cl)c(C)nn12 | 1.64 nM | 
40 | CCCN(CCC)c1nc(C)nc2c(-c3ccc(OC)cc3C)c(C)nn12 | 2.58 nM | 
41 | COCCN(CCOC)c1nc(C)nc2c(-c3cc(OC)c(OC)cc3Cl)c(C)nn12 | 8 nM | 
42 | CCC(CC)Nc1nc(C)nc2c(-c3cc(OC)c(OC)cc3Br)c(C)nn12 | 6.08 nM | 

Source: ChEMBL document CHEMBL1138477, “8-(4-Methoxyphenyl)pyrazolo[1,5-a]-1,3,5-triazines: selective and centrally active corticotropin-releasing factor receptor-1 (CRF1) antagonists” (J Med Chem, 2009)
